Published values from different studies.
ABL1 F317L non-phosphorylated: Tyrosine-protein kinase ABL1, non-phosphorylated (ABL1, Homo sapiens, UniProt P00519, F317L)
ABL1 Y253F phosphorylated: Tyrosine-protein kinase ABL1, phosphorylated (ABL1, Homo sapiens, UniProt P00519, Y253F)
ABL1 H396P non-phosphorylated: Tyrosine-protein kinase ABL1, non-phosphorylated (ABL1, Homo sapiens, UniProt P00519, H396P)
ABL1 Q252H phosphorylated: Tyrosine-protein kinase ABL1, phosphorylated (ABL1, Homo sapiens, UniProt P00519, Q252H)
ABL1 T315I non-phosphorylated: Tyrosine-protein kinase ABL1, non-phosphorylated (ABL1, Homo sapiens, UniProt P00519, T315I)
ABL1 M351T phosphorylated: Tyrosine-protein kinase ABL1, phosphorylated (ABL1, Homo sapiens, UniProt P00519, M351T)
ABL1 F317I phosphorylated: Tyrosine-protein kinase ABL1, phosphorylated (ABL1, Homo sapiens, UniProt P00519, F317I)
ABL1 phosphorylated: Tyrosine-protein kinase ABL1, phosphorylated (ABL1, Homo sapiens, UniProt P00519)

With `c1cncc(-c2cccc(Nc3nccc(NC4CCCCC4)n3)c2)c1` the remaining binding was 14% (Tyrosine-protein kinase ABL1, phosphorylated (ABL1, Homo sapiens, UniProt P00519, E255K); binding; competition with immobilised ligand; 10 µM).
With `CN(CCCC(F)(F)F)c1nccc(-c2cnn3ncccc23)n1` the remaining binding was 100% (Tyrosine-protein kinase ABL1 (ABL1, Homo sapiens, UniProt P00519, M351T); binding; 1 µM).
For `COc1cnc(Nc2cccc(S(N)(=O)=O)c2)nc1N1CCN(c2ccccc2)CC1`, the remaining binding was 95% (ABL1 F317L non-phosphorylated; binding; competition with immobilised ligand; 1 µM).
With `O=C(Nc1c[nH]nc1C(=O)NC1CCNCC1)c1cc(F)cc(F)c1` the remaining binding was 100% (ABL1 Y253F phosphorylated; binding; competition with immobilised ligand; 1 µM).
The remaining binding of `CN([C@@H]1CCc2c(CC(=O)O)c3ccccc3n2C1)S(=O)(=O)c1ccc(F)cc1` is reported as 100% (ABL1 H396P non-phosphorylated; cell-free assay; competition with immobilised ligand; 1 µM).
`O=C(NCCCN1CCOCC1)c1ccc(Nc2nccc(-c3cc4ccccc4s3)n2)cc1` gave a remaining binding of 58% (ABL1 Q252H phosphorylated; binding; competition with immobilised ligand; 1 µM).
For `O=C(N1CCS(=O)(=O)CC1)N1C[C@H](c2ccc(OC(F)(F)F)cc2)C[C@H](c2nc(C3CC3)no2)C1`, the remaining binding was 92% (ABL1 T315I non-phosphorylated; cell-free assay; competition with immobilised ligand; 1 µM).
`CCN1CCN(Cc2ccc(C(=O)Nc3ccc(C)c(Oc4ccc5c(c4)CC(=O)N5)c3)cc2C(F)(F)F)CC1` gave a remaining binding of 0.35% (ABL1 H396P non-phosphorylated; binding; competition with immobilised ligand; 1 µM).
`O=C(NCC1CCOCC1)c1n[nH]cc1NC(=O)c1c(F)cccc1F` has a remaining binding of 83% (ABL1 Q252H phosphorylated; binding; competition with immobilised ligand; 1 µM).
The remaining binding of `O=C(c1ccc(Nc2ncc(Cl)c(-c3cc4ccccc4s3)n2)cc1)N1CCC(N2CCCC2)CC1` is reported as 12% (ABL1 M351T phosphorylated; binding; competition with immobilised ligand; 1 µM).
The remaining binding of `O=S(=O)(NC1CCC(c2cc(F)ccc2F)(S(=O)(=O)c2ccc(Cl)cc2)CC1)C(F)(F)F` (stereo not drawn) is reported as 100% (ABL1 H396P non-phosphorylated; cell-free assay; competition with immobilised ligand; 1 µM).
`O=C(c1ccc(Nc2ncc(Cl)c(-c3ccc(Cl)s3)n2)cc1)N1CCC(N2CCCC2)CC1` has a remaining binding of 97% (Tyrosine-protein kinase ABL1, non-phosphorylated (ABL1, Homo sapiens, UniProt P00519, F317I); binding; competition with immobilised ligand; 1 µM).
The remaining binding of `CN(c1nccc(-c2cnn3ncccc23)n1)C1CC1` is reported as 100% (Tyrosine-protein kinase ABL1 (ABL1, Homo sapiens, UniProt P00519, F317L); binding; 1 µM).
`Cc1nccc(COC(=O)N2C[C@@H]3[C@@H](CNC(=O)c4ccc5[nH]nnc5c4)[C@@H]3C2)n1` gave a remaining binding of 95% (ABL1 M351T phosphorylated; cell-free assay; competition with immobilised ligand; 1 µM).
`N[C@H]1CCN(c2nccc(-c3cnn4ncccc34)n2)C1` gave a remaining binding of 59% (Tyrosine-protein kinase ABL1 (ABL1, Homo sapiens, UniProt P00519, Q252H); binding; 1 µM).
`Nc1ncc2c(n1)-c1c([nH]c3ccc(C#CC4CC4)cc13)CCCC2` gave a remaining binding of 86% (ABL1 F317I phosphorylated; binding; competition with immobilised ligand; 1 µM).
With `CNC(=O)[C@@H]1CC[C@@H](n2c(-c3ccc4cnccc4c3)nc3ccc(C(=O)NCc4cccc(C(N)=O)c4)cc32)C1` the remaining binding was 86% (ABL1 H396P non-phosphorylated; binding; competition with immobilised ligand; 1 µM).
`C[C@@H](c1ccc(-n2cnc3c(N)ncnc32)cc1)N1CCc2nn(C)c(Cc3ccccc3)c2C1=O` has a remaining binding of 13% (ABL1 H396P non-phosphorylated; binding; competition with immobilised ligand; 0.1 µM).
The remaining binding of `COc1ncc2cc3ccccc3nc2c1C#N` is reported as 100% (ABL1 T315I non-phosphorylated; cell-free assay; competition with immobilised ligand; 5 µM).
With `C=CC(=O)N1CCC(C(=O)NCC(=O)N2CCN(c3nc(-c4cnc(N)nc4C(F)F)nc(N4CCOCC4)n3)CC2)CC1` the remaining binding was 94% (ABL1 H396P non-phosphorylated; binding; competition with immobilised ligand; 1 µM).
`CC1=C(C#N)C(c2ccc3c(c2)c(NC(=O)c2ccccc2C)nn3C)C(C#N)=C(C)N1` has a remaining binding of 100% (ABL1 H396P non-phosphorylated; cell-free assay; competition with immobilised ligand; 1 µM).
`O=C(c1ccc(Nc2nccc(-c3cc4ccccc4s3)n2)cc1)N1CCC(N2CCCC2)CC1` has a remaining binding of 6.2% (ABL1 Y253F phosphorylated; binding; competition with immobilised ligand; 1 µM).
With `CC1=C(C#N)[C@@H](c2ccc3[nH]nc(C)c3c2)C(C#N)=C(c2ccc(Cl)cc2)N1` the remaining binding was 100% (ABL1 Q252H phosphorylated; cell-free assay; competition with immobilised ligand; 1 µM).
`Cc1cnc(Nc2ccc(C(=O)N3CCC(N4CCCC4)CC3)cc2)nc1-c1cc2ccccc2s1` gave a remaining binding of 0.9% (Tyrosine-protein kinase ABL1, phosphorylated (ABL1, Homo sapiens, UniProt P00519, H396P); binding; competition with immobilised ligand; 1 µM).
`C[C@H]1CCN(c2nccc(-c3cnn4ncccc34)n2)C1` has a remaining binding of 86% (Tyrosine-protein kinase ABL1, non-phosphorylated (ABL1, Homo sapiens, UniProt P00519); binding; 1 µM).
The remaining binding of `O=C(Nc1cccnn1)N1CC(C/C=C/c2cncc(Oc3ccc(C(F)(F)F)cn3)n2)C1` is reported as 82% (ABL1 phosphorylated; cell-free assay; competition with immobilised ligand; 1 µM).
For `CC1CCCN1c1nccc(-c2cnn3ncccc23)n1` (stereo not drawn), the remaining binding was 96% (Tyrosine-protein kinase ABL1 (ABL1, Homo sapiens, UniProt P00519, Y253F); binding; 1 µM).
With `O=C(NCCCN1CCOCC1)c1ccc(Nc2ncc(Cl)c(-c3ccc(Cl)s3)n2)cc1` the remaining binding was 99% (ABL1 F317I phosphorylated; binding; competition with immobilised ligand; 1 µM).
`COc1cnc(Nc2cccc(S(N)(=O)=O)c2)nc1N1CCN(c2ccccc2)C(=O)C1` gave a remaining binding of 90% (ABL1 F317L non-phosphorylated; binding; competition with immobilised ligand; 1 µM).
`Cc1nc(N2CC[C@@H](O)C2)ncc1-c1cc(C(F)(F)F)cc2[nH]ncc12` has a remaining binding of 61% (ABL1 phosphorylated; binding; competition with immobilised ligand; 1 µM).
